From publication PMC4242840 (The Journal of Cell Biology, 2014) come the findings set out here.

The test system of one assay is pre-60S particles. Briefly: affinity purification of Rpl5-FTpA constructs. The assay is classed as cell-based, Saccharomyces cerevisiae. The note with it: Flag-TEV-ProtA bait. In outline:
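Rpl5 variants tagged with Flag-TEV-ProtA were purified from a 2-liter yeast culture pellet. Steps: IgG-Sepharose 90 min, TEV elution 120 min, FLAG beads 45 min, FLAG-peptide elution. Eluates were run alongside pre-60S particles purified via Nsa2-FTpA and FTpA-Rsa4, then analysed by SDS-PAGE and Western blot.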

Assay [1] concerns the target T1, HIS6-TEV-Rsa4 full-length (S. cerevisiae, UniProt P25382 1-515).
T1 sequence: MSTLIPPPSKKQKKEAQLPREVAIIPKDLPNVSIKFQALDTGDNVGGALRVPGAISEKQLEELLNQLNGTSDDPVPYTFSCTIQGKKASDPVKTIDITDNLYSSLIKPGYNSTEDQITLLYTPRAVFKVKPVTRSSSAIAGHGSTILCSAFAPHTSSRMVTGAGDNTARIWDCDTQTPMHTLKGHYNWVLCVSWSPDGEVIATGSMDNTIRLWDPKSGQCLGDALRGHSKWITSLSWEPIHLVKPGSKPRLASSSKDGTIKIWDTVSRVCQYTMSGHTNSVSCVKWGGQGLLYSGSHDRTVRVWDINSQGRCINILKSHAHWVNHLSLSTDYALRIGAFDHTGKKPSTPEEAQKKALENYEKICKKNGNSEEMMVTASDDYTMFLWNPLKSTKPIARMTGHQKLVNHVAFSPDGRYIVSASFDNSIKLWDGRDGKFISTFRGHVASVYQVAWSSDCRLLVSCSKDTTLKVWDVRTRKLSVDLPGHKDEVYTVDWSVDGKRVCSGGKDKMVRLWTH
Briefly: pull-down.

Assay [2] deals with 25S rRNA helices H89, H90, H42. The assay can be described thus: UV cross-linking and analysis of cDNA. The assay is classed as binding, Saccharomyces cerevisiae. The note with it: in vivo UV cross-linking, % of hits. In outline: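 Yeast culture was UV-irradiated to cross-link protein to RNA, then lysed with zirconia beads. Nsa2-His-TEV-ProtA was bound to IgG-Sepharose and eluted with TEV. The eluate was RNase-treated and denatured, and Nsa2 was repurified on Ni-NTA under denaturing conditions. Cross-linked RNA was ligated to 3′ and 5′ DNA linkers and sequenced; hits were mapped to rRNA helices.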

The test system of assay [3] is Nsa2 shuffle strain (nsa2Δ). The assay can be described thus: complementation of nsa2Δ. The assay is classed as cell-based, Saccharomyces cerevisiae. The settings on record: SDC+FOA, 30°C, 2 or 3 d.

Residue numbers refer to the chain shown, from its start. Numbers in names are those of the source.

B1: wild-type Rpl5: ribosomal protein Rpl5 (uL18), wild type (protein)
chain: MAFQKDAKSSAYSSRFQTPFRRRREGKTDYYQRKRLVTQHKAKYNTPKYRLVVRFTNKDIICQIISSTITGDVVLAAAYSHELPRYGITHGLTNWAAAYATGLLIARRTLQKLGLDETYKGVEEVEGEYELTEAVEDGPRPFKVFLDIGLQRTTTGARVFGALKGASDGGLYVPHSENRFPGWDFETEEIDPELLRSYIFGGHVSQYMEELADDDEERFSELFKGYLADDIDADSLEDIYTSAHEAIRADPAFKPTEKKFTKEQYAAESKKYRQTKLSKEERAARVAAKIAALAGQQ
Regarding B1, the “co-purified particles / Syo1” value in the assay with pre-60S particles is on record as “only recovered mature 60S subunits, plus Syo1”.

B2: MBP-Nsa2 (natural protein)
chain: MPQNDYIERHIKQHGKRLDHEERKRKREARESHKISERAQKLTGWKGKQFAKKRYAEKVSMRKKIKAHEQSKVKGSSKPLDTDGDALPTYLLDREQNNTAKAISSSIKQKRLEKADKFSVPLPKVRGISEEEMFKVIKTGKSRSKSWKRMITKHTFVGEGFTRRPVKMERIIRPSALRQKKANVTHPELGVTVFLPILAVKKNPQSPMYTQLGVLTKGTIIEVNVSELGMVTAGGKVVWGKYAQVTNEPDRDGCVNAVLLV
For B2, in assay [1], the binding result is “binds”.

B3: Nsa2-His6-TEV-ProtA: Nsa2 tagged with His6-TEV-ProtA used for CRAC (protein, UniProt P40078 1-261, looked up)
Ribosome biogenesis protein …: B2 chain
modifications: His6-TEV-ProtA tag
For B3, in assay [2] (rRNA helix H42), the “CRAC hits on H42” value is given as 15%. Besides, the “CRAC hits on H89” value in assay [2] (rRNA helix H89) is recorded as 60%. Besides, the “CRAC hits on H90” value in assay [2] (rRNA helix H90) is on record as 25%.

B4: nsa2 Y90F: Nsa2 with tyrosine 90 mutated to phenylalanine (protein)
chain: B2 chain with Y90F
modifications: left off: MBP, N-terminal, kept
With B4, in assay [3], the “growth / viability (complementation)” value is “normal growth”.

B5: MBP-Nsa2 Y90F (natural protein)
chain: B2 chain with Y90F
In the case of B5, the binding result in assay [1] is on record as “binds”.
